What was measured:
Plasmodium falciparum [1] = assay: Resistance index ratio of IC50 for asexual erythrocyte stage of chloroquine-resistant Plasmodium falciparum Dd2 to IC50 for asexual erythrocyte stage of chloroquine-sensitive Plasmodium falciparum D10; type: functional
Plasmodium falciparum [2] = assay: Antimalarial activity against asexual erythrocyte stage of chloroquine-resistant Plasmodium falciparum Dd2 by parasite lactate dehydrogenase assay; type: functional, organism-based
Method in brief: (§1)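 Asexual erythrocyte-stage P. falciparum kept in continuous culture (modified Trager–Jensen). Growth was read by parasite lactate dehydrogenase assay. Stocks were 20 mg/ml in 100% DMSO, sonicated, and tested as suspension if not dissolved. Full dose–response started at 100 ng/ml, with 2-fold serial dilution in complete medium to 10 concentrations (lowest 0.2 ng/ml). Each strain was tested in triplicate on one occasion. IC50 is 50% parasite growth inhibition.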

CHO = assay: Cytotoxicity against CHO cells by MTT assay; type: cell-based, Cricetulus griseus; details: for Activity: chinese hamster, cho; for IC50: Cricetulus griseus, CHO
Plasmodium falciparum [3] = assay: Antimalarial activity against asexual erythrocyte stage of chloroquine-sensitive Plasmodium falciparum D10 by parasite lactate dehydrogenase assay; type: functional, organism-based; method in brief: as §1

## C[C@H]1[C@@H](OCCN2CCOCC2)O[C@@H]2O[C@@]3(C)CC[C@H]4[C@H](C)CC[C@@H]1[C@@]24OO3.O=C(O)C(=O)O
Plasmodium falciparum [1]
  Ratio IC50: 3.483
Plasmodium falciparum [2]
  IC50: 16.2 nM
CHO
  Activity: Non-toxic
Plasmodium falciparum [3]
  IC50: 4.64 nM

## C[C@H]1[C@@H](OCCNCCN2CCOCC2)O[C@@H]2O[C@@]3(C)CC[C@H]4[C@H](C)CC[C@@H]1[C@@]24OO3.O=C(O)C(=O)O
Plasmodium falciparum [1]
  Ratio IC50: 8.945
Plasmodium falciparum [2]
  IC50: 61.6 nM
CHO
  Activity: Non-toxic
Plasmodium falciparum [3]
  IC50: 6.88 nM

## C[C@H]1[C@@H](OCCN2CCCCC2)O[C@@H]2O[C@@]3(C)CC[C@H]4[C@H](C)CC[C@@H]1[C@@]24OO3.O=C(O)C(=O)O
Plasmodium falciparum [1]
  Ratio IC50: 9.695
Plasmodium falciparum [2]
  IC50: 32.1 nM
CHO
  Activity: Non-toxic
Plasmodium falciparum [3]
  IC50: 3.31 nM

## C[C@H]1[C@@H](OCCNCCN2CCCCC2)O[C@@H]2O[C@@]3(C)CC[C@H]4[C@H](C)CC[C@@H]1[C@@]24OO3.O=C(O)C(=O)O
Plasmodium falciparum [1]
  Ratio IC50: 9.932
Plasmodium falciparum [2]
  IC50: 66.7 nM
CHO
  Activity: Non-toxic
Plasmodium falciparum [3]
  IC50: 6.72 nM

## CC(C)N(CCNCCO[C@H]1O[C@@H]2O[C@@]3(C)CC[C@H]4[C@H](C)CC[C@@H]([C@H]1C)[C@@]24OO3)C(C)C.O=C(O)C(=O)O
Plasmodium falciparum [1]
  Ratio IC50: 26.24
Plasmodium falciparum [2]
  IC50: 48.1 nM
CHO
  Activity: Non-toxic
Plasmodium falciparum [3]
  IC50: 1.83 nM

## C[C@H]1[C@@H](OCCNCc2ccco2)O[C@@H]2O[C@@]3(C)CC[C@H]4[C@H](C)CC[C@@H]1[C@@]24OO3.O=C(O)C(=O)O
Plasmodium falciparum [1]
  Ratio IC50: 8.858
Plasmodium falciparum [2]
  IC50: 21.4 nM
CHO
  IC50: 79700 nM
Plasmodium falciparum [3]
  IC50: 2.41 nM

## C[C@H]1[C@@H](OCCN(C)Cc2ccccc2)O[C@@H]2O[C@@]3(C)CC[C@H]4[C@H](C)CC[C@@H]1[C@@]24OO3.O=C(O)C(=O)O
Plasmodium falciparum [1]
  Ratio IC50: 13.888
Plasmodium falciparum [2]
  IC50: 20.1 nM
CHO
  IC50: 141000 nM
Plasmodium falciparum [3]
  IC50: 1.44 nM

## C[C@H]1[C@@H](OCCNCCCn2ccnc2)O[C@@H]2O[C@@]3(C)CC[C@H]4[C@H](C)CC[C@@H]1[C@@]24OO3.O=C(O)C(=O)O
Plasmodium falciparum [1]
  Ratio IC50: 31.343
Plasmodium falciparum [2]
  IC50: 189 nM
CHO
  Activity: Non-toxic
Plasmodium falciparum [3]
  IC50: 6.04 nM

## C[C@H]1[C@@H](OCCNCCNc2ccccc2)O[C@@H]2O[C@@]3(C)CC[C@H]4[C@H](C)CC[C@@H]1[C@@]24OO3.O=C(O)C(=O)O
Plasmodium falciparum [1]
  Ratio IC50: 21.086
Plasmodium falciparum [2]
  IC50: 55.1 nM
CHO
  IC50: 47500 nM
Plasmodium falciparum [3]
  IC50: 2.61 nM

## C[C@H]1[C@@H](OCCN2CCNCC2)O[C@@H]2O[C@@]3(C)CC[C@H]4[C@H](C)CC[C@@H]1[C@@]24OO3.O=C(O)C(=O)O
Plasmodium falciparum [1]
  Ratio IC50: 28.318
Plasmodium falciparum [2]
  IC50: 50.9 nM
CHO
  Activity: Non-toxic
Plasmodium falciparum [3]
  IC50: 1.8 nM

## CC(C)CNCCO[C@H]1O[C@@H]2O[C@@]3(C)CC[C@H]4[C@H](C)CC[C@@H]([C@H]1C)[C@@]24OO3.O=C(O)C(=O)O
Plasmodium falciparum [1]
  Ratio IC50: 13.68
Plasmodium falciparum [2]
  IC50: 54.9 nM
CHO
  IC50: 72900 nM
Plasmodium falciparum [3]
  IC50: 4.01 nM

## C[C@H]1[C@@H](O)O[C@@H]2O[C@@]3(C)CC[C@H]4[C@H](C)CC[C@@H]1[C@@]24OO3 [ARTENIMOL]
Plasmodium falciparum [1]
  Ratio IC50: 4.433
Plasmodium falciparum [2]
  IC50: 3.48 nM
Plasmodium falciparum [3]
  IC50: 0.785 nM

## CC[C@H]1CN2CCc3cc(OC)c(OC)cc3[C@@H]2C[C@@H]1C[C@H]1NCCc2cc(OC)c(OC)cc21 [EMETINE]
CHO
  IC50: 19.8 nM

## C[C@H]1[C@H](OC(=O)CCC(=O)[O-])O[C@@H]2O[C@@]3(C)CC[C@H]4[C@H](C)CC[C@@H]1[C@@]24OO3.[Na+] [SODIUM ARESUNATE]
Plasmodium falciparum [1]
  Ratio IC50: 27.719
Plasmodium falciparum [2]
  IC50: 25.9 nM
Plasmodium falciparum [3]
  IC50: 0.933 nM
